Values after ≈ are worked out from the molar mass of the structure shown.
Columns and labels:
[1] = tested on: WiDr; test: In vitro antitumor activity against WiDr colon carcinoma tumor cell line was determined; type: functional; conditions: Homo sapiens, read-out: ID50 (the source's name)
Summary of the method: (§1)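 Cell growth inhibition in vitro measured by the PIT method, with mitomycin C as positive reference.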

[2] = tested on: L1210; test: In vitro antitumor activity against L1210 lymphocytic leukemia tumor cell line was determined; type: functional; conditions: Mus musculus, read-out: ID50 (the source's name)
Summary of the method: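 Inhibition of L1210 leukemia colony formation in vitro, with mitomycin C as positive reference.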

[3] = tested on: A204; test: In vitro antitumor activity against A204 rhabdomyosarcoma tumor cell line was determined; type: functional; conditions: Homo sapiens, read-out: ID50 (the source's name); summary of the method: as §1
[4] = tested on: Mus musculus; test: Percentage change in body weight [(day 6 - day 1)/ day 1] for antitumor activity against P388 Leukemia in CD2 mice at fractioned dose treatment of 70 mg/Kg; type: functional; conditions: in the assay text read “single dose treatment” for “fractioned dose treatment”
Summary of the method: (§2)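 Mouse P388 leukemia model. Drugs were given intraperitoneally, either as a single injection or once daily for 9 consecutive days (fractioned schedule). Outcomes were median survival time in days, %T/C, and % body weight change.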

[5] = tested on: Mus musculus; test: Mean relative body weight change of treated / mean relative body weight change of control when compound (50 mg/kg/day) administered to inhibit growth of human tumor xenograft GXF 97 was reported at day 21 in mice; type: functional
Summary of the method: (§3)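 GXF 97 xenograft grown subcutaneously in nude mice for 24 days, then randomized; ip dosing began 1 day later, given on days 1-4, with 4-5 mice per group. Read-out is mean relative body weight change of treated divided by mean relative body weight change of controls, in %.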

[6] = tested on: Mus musculus; test: Median survival time in days for antitumor activity against P388 Leukemia in CD2 mice at fractioned dose treatment of 18 mg/Kg; type: functional
Summary of the method: (§4)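 P388 leukemia-bearing mice were dosed intraperitoneally once daily for 9 consecutive days (fractioned schedule). The read-out was median survival time in days, reported alongside %T/C and % body weight change.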

[7] = tested on: Mus musculus; test: Relative tumor size on day 28 was reported when compound (50 mg/kg/day) administered to inhibit growth of human tumor xenograft GXF 97 in mice tested after 28 days; type: functional
Summary of the method: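 GXF 97 human gastric xenograft grown subcutaneously in nude mice for 24 days, then mice randomized; treatment began 1 day later. Fractioned ip injections on days 1-4, or single iv injection on day 1; 4-5 mice per group. Tumor size from length and width; relative tumor size (% of controls) read at day 28.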

[8] = tested on: Mus musculus; test: Median survival time in days for antitumor activity against P388 Leukemia in CD2 mice at a single dose treatment of 50 mg/Kg; type: functional
Summary of the method: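 P388 leukemia-bearing mice were given one intraperitoneal injection. The read-out was median survival time in days, reported alongside %T/C and % body weight change.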

[9] = tested on: Mus musculus; test: Percent T/C ([…]) for antitumor activity against P388 Leukemia in CD2 mice at fractioned dose treatment of 25 mg/Kg; type: functional; summary of the method: as §2
[10] = tested on: Mus musculus; test: Ability of intraperitoneally administered compound (50 mg/kg/day) to inhibit growth of human tumor xenograft GXF 97 was assessed on day 21 tested in five mice; type: functional
Summary of the method: (§5)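 GXF 97 human gastric xenograft grown subcutaneously in nude mice for 24 days, then randomized; dosing began 1 day later as ip injections on days 1-4. Groups had 4-5 mice. Tumor length and width were measured. %T/C = median relative tumor size of treated / median relative tumor size of controls.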

[11] = tested on: Mus musculus; test: Percent inhibition of compound (50 mg/Kg) was evaluated in vivo for antitumor activity against MAC 13 in female NMRI mice on day 29; type: functional
Summary of the method: (§6)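 MAC 13 in female NMRI mice. Drugs were given in arachis oil BP by ip route on day 2 or day 29. % inhibition was derived from treated/untreated control tumor weight (volume); a negative value indicates stimulation.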

[12] = tested on: Mus musculus; test: Ability of intraperitoneally administered compound (50 mg/kg/day) to inhibit growth of human tumor xenograft GXF 97 was assessed on day 14 tested in five mice; type: functional; summary of the method: as §5
[13] = tested on: Mus musculus; test: Body wieght treated/body weight untreated controls of compound (40 mg/Kg) was evaluated in vivo for antitumor activity against MAC 16 in female NMRI mice on day 4; type: functional
[14] = tested on: Mus musculus; test: Compound (50 mg/Kg) was evaluated in vivo for antitumor activity against MAC 13 in female NMRI mice on day 29 and ratio of tumor weight of treated to that of control was determined
[15] = tested on: Mus musculus; test: Mean relative body weight change of treated / mean relative body weight change of control when compound (50 mg/kg/day) administered to inhibit growth of human tumor xenograft GXF 97 was reported at day 28 in mice; type: functional; summary of the method: as §3
[16] = tested on: Mus musculus; test: Percentage change in body weight [(day 6 - day 1)/ day 1] for antitumor activity against P388 Leukemia in CD2 mice at fractioned dose treatment of 18 mg/Kg; type: functional; summary of the method: as §2
[17] = tested on: Mus musculus; test: Percentage change in body weight [(day 6 - day 1)/ day 1] for antitumor activity against P388 Leukemia in CD2 mice at fractioned dose treatment of 25 mg/Kg; type: functional; summary of the method: as §2
[18] = tested on: Mus musculus; test: Compound (40 mg/Kg) was evaluated in vivo for antitumor activity against MAC 16 in female NMRI mice on day 4 and ratio of tumor weight of treated to that of control was determined; type: functional
[19] = tested on: Mus musculus; test: Compound (40 mg/Kg) was evaluated in vivo for antitumor activity against MAC 16 in female NMRI mice on day 12 and ratio of tumor weight of treated to that of control was determined; type: functional
[20] = tested on: Mus musculus; test: Mean relative body weight change of treated / mean relative body weight change of control when compound (50 mg/kg/day) administered to inhibit growth of human tumor xenograft GXF 97 was reported at day 14 in mice; type: functional; summary of the method: as §3
[21] = tested on: Mus musculus; test: Compound (50 mg/Kg) was evaluated in vivo for antitumor activity against MAC 13 in female NMRI mice on day 2 and ratio of tumor weight of treated to that of control was determined
[22] = tested on: Mus musculus; test: Percent T/C ([…]) for antitumor activity against P388 Leukemia in CD2 mice at a single dose treatment of 50 mg/Kg; type: functional
Summary of the method: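 P388 leukemia mice given a single intraperitoneal injection. Median survival time (days) and body weight change were recorded. %T/C was derived from the survival of treated versus control mice.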

[23] = tested on: Mus musculus; test: Percent change in body weight [(day 6 - day 1)/ day 1] when P388 Leukemic CD2 mice were treated with a compound (50 mg/Kg); type: functional
[24] = tested on: Mus musculus; test: Percent T/C ([…]) for antitumor activity against P388 Leukemia in CD2 mice at fractioned dose treatment of 18 mg/Kg; type: functional; summary of the method: as §2
[25] = tested on: Mus musculus; test: Median survival time in days for antitumor activity against P388 Leukemia in CD2 mice at fractioned dose treatment of 25 mg/Kg; type: functional; summary of the method: as §4
[26] = tested on: Mus musculus; test: Percent inhibition of compound (50 mg/Kg) was evaluated in vivo for antitumor activity against MAC 13 in female NMRI mice on day 2; type: functional; summary of the method: as §6
[27] = tested on: Mus musculus; test: Median survival time in days for antitumor activity against P388 Leukemia in CD2 mice at single dose treatment of 70 mg/kg
[28] = tested on: Mus musculus; test: Percent T/C ([…]) for antitumor activity against P388 Leukemia in CD2 mice at fractioned dose treatment of 70 mg/kg; type: functional; conditions: in the assay text read “single dose” for “fractioned dose”; summary of the method: as §2
[29] = tested on: Mus musculus; test: Body wieght treated/body weight untreated controls of compound (40 mg/Kg) was evaluated in vivo for antitumor activity against MAC 16 in female NMRI mice on day 12; type: functional
[30] = tested on: Mus musculus; test: Ability of intraperitoneally administered compound (50 mg/kg/day) to inhibit growth of human tumor xenograft GXF 97 was assessed on day 28 tested in five mice; type: functional; summary of the method: as §5

## COC1=CC(=O)c2c(c(COC(C)=O)c3n2CCCC3OC(C)=O)C1=O (stereo not given)
[1]
  IC50: 0.115 µg/mL (≈ 0.318 µM)
[2]
  IC50: 0.582 µg/mL (≈ 1.61 µM)
[3]
  IC50: 0.133 µg/mL (≈ 0.368 µM)

## CCCC(=O)OCc1c2c(n3c1C(OC(=O)CCC)CC3)C(=O)C(C)=C(OC)C2=O (stereo not given)
[1]
  IC50: 0.069 µg/mL (≈ 0.165 µM)
[2]
  IC50: > 0.64 µg/mL
[3]
  IC50: 0.021 µg/mL (≈ 0.0503 µM)

## CCNC(=O)OCc1c2c(n3c1C(O)CC3)C(=O)C=C(OC)C2=O (stereo not given)
[1]
  IC50: 0.029 µg/mL (≈ 0.0867 µM)
[2]
  IC50: 0.118 µg/mL (≈ 0.353 µM)
[3]
  IC50: 0.001 µg/mL (≈ 0.00299 µM)

## COC1=C(Br)C(=O)c2c(c(COC(C)=O)c3n2CCCC3OC(C)=O)C1=O (stereo not given)
[1]
  IC50: 6.49 µg/mL (≈ 14.7 µM)
[2]
  IC50: 1.12 µg/mL (≈ 2.54 µM)
[3]
  IC50: 4.14 µg/mL (≈ 9.39 µM)

## COC1=C(C)C(=O)c2c(c(CO)c3n2CCC3O)C1=O (stereo not given)
[4]
  BWC: -0.9%
[5]
  BWC: 107.2%
[6]
  MST: 11 days
[7]
  Relative TS: 20.6%
[8]
  MST: 11 days
[9]
  T/C: 100%
[10]
  T/C: 4.8%
[11]
  I: -21%
[12]
  T/C: 12.6%
[13]
  BW: 118%
[14]
  T/C: 121%
[15]
  BWC: 103.4%
[16]
  BWC: 17.3%
[17]
  BWC: 17.1%
[18]
  T/C: 102%
[19]
  T/C: 89%
[20]
  BWC: 103.8%
[21]
  T/C: 97%
[1]
  IC50: 1.33 µg/mL (≈ 4.81 µM)
[22]
  T/C: 100%
[23]
  BWC: 2.5%
[2]
  IC50: 2.6 µg/mL (≈ 9.39 µM)
[24]
  T/C: 100%
[25]
  MST: 11 days
[3]
  IC50: 0.641 µg/mL (≈ 2.31 µM)
[26]
  I: 3%
[27]
  MST: 10 days
[28]
  T/C: 91%
[29]
  BW: 93%
[30]
  T/C: 3.1%

## CC(=O)OCc1c2c(n3c1C(OC(C)=O)CC3)C(=O)C(C)=C(N1CC1)C2=O (stereo not given)
[1]
  IC50: 0.02 µg/mL (≈ 0.0537 µM)
[2]
  IC50: 0.166 µg/mL (≈ 0.446 µM)
[3]
  IC50: 0.001 µg/mL (≈ 0.00269 µM)

## CCNC(=O)OCc1c2c(n3c1C(O)CCC3)C(=O)C=C(OC)C2=O (stereo not given)
[1]
  IC50: 0.18 µg/mL (≈ 0.517 µM)
[2]
  IC50: 0.942 µg/mL (≈ 2.7 µM)
[3]
  IC50: < 0.1 µg/mL

## CCNC(=O)OCc1c2c(n3c1C(O)CC3)C(=O)C(C)=C(OC)C2=O (stereo not given)
[1]
  IC50: 0.051 µg/mL (≈ 0.146 µM)
[2]
  IC50: 0.206 µg/mL (≈ 0.591 µM)
[3]
  IC50: 0.001 µg/mL (≈ 0.00287 µM)

## COC1=C(Br)C(=O)c2c(c(COC(C)=O)c3n2CCC3OC(C)=O)C1=O (stereo not given)
[1]
  IC50: 0.492 µg/mL (≈ 1.15 µM)
[2]
  IC50: 0.217 µg/mL (≈ 0.509 µM)
[3]
  IC50: 0.479 µg/mL (≈ 1.12 µM)

## COC1=C(C)C(=O)c2c(c(CO)c3n2CCCC3O)C1=O (stereo not given)
[1]
  IC50: 5.89 µg/mL (≈ 20.2 µM)
[2]
  IC50: 3.72 µg/mL (≈ 12.8 µM)
[3]
  IC50: 2.69 µg/mL (≈ 9.23 µM)

## COC1=C(C)C(=O)c2c(c(COC(C)=O)c3n2CCCC3OC(C)=O)C1=O (stereo not given)
[1]
  IC50: 0.171 µg/mL (≈ 0.456 µM)
[2]
  IC50: 1.54 µg/mL (≈ 4.1 µM)
[3]
  IC50: < 0.1 µg/mL

## CCNC(=O)OCc1c2c(n3c1C(O)CCC3)C(=O)C(C)=C(OC)C2=O (stereo not given)
[1]
  IC50: 0.251 µg/mL (≈ 0.693 µM)
[2]
  IC50: 1.17 µg/mL (≈ 3.22 µM)
[3]
  IC50: 0.05 µg/mL (≈ 0.138 µM)

## COC1=CC(=O)c2c(c(CO)c3n2CCCC3O)C1=O (stereo not given)
[1]
  IC50: 2.17 µg/mL (≈ 7.83 µM)
[2]
  IC50: 1.33 µg/mL (≈ 4.78 µM)
[3]
  IC50: 1.2 µg/mL (≈ 4.31 µM)

## COC1=CC(=O)c2c(c(COC(C)=O)c3n2CCCC3O)C1=O (stereo not given)
[1]
  IC50: 0.287 µg/mL (≈ 0.899 µM)
[2]
  IC50: 1.75 µg/mL (≈ 5.49 µM)
[3]
  IC50: 0.115 µg/mL (≈ 0.36 µM)

## CCOC(=S)SCc1c2c(n3c1CCC3)C(=O)C(C)=C(OC)C2=O
[1]
  IC50: 3.71 µg/mL (≈ 10.1 µM)
[2]
  IC50: > 6.4 µg/mL
[3]
  IC50: 0.585 µg/mL (≈ 1.6 µM)

## COC1=CC(=O)c2c(c(CO)c3n2CCC3O)C1=O (stereo not given)
[1]
  IC50: 2.6 µg/mL (≈ 9.87 µM)
[2]
  IC50: 1.15 µg/mL (≈ 4.35 µM)
[3]
  IC50: 2.6 µg/mL (≈ 9.87 µM)
